Data: ChEMBL document CHEMBL1122131, “1,1,2-triphenylbut-1-enes: relationship between structure, estradiol receptor affinity, and mammary tumor inhibiting properties” (1982)

Experiments:
Mus musculus [1] = test: Anti-neoplastic effect in estrogen and progesterone receptor positive hormone-dependent postmenopausal human mammary carcinoma bearing mice at 2.5 mg/kg/day; format: functional
In short: (§1)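 Human ER- and PR-positive, hormone-dependent postmenopausal mammary carcinoma, serially transplanted in NMRI nu/nu mice (castrated females or males, about 25 g, 6–7 weeks old, 10–12 per group). Drug given sc in olive oil 6 times/week; controls received vehicle for 4–6 weeks. Two tumor diameters measured weekly. Size is relative to treatment start (=1), averaged after 4 weeks. Compared with controls at α ≤ 0.05.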

[2] = molecular target: Estrogen receptor (Bos taurus) (UniProt Q9XSB5+P49884); test: Binding affinity against Estrogen receptor in calf-uterine cytosol relative to 17-beta-estradiol using [3H]estradiol.; format: protein assay
In short: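 Calf uterine cytosol was incubated with [3H]estradiol and six concentrations of unlabeled competitor at 4 °C for 16 h. Incubation was stopped with dextran-coated charcoal; after centrifugation, supernatant radioactivity was counted. The concentrations of estradiol and of test compound giving 50% displacement were read from a semilog plot. Relative binding affinity = [E2]/[I] × 100.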

Mus musculus [3] = test: Anti-neoplastic effect in estrogen and progesterone receptor positive hormone-dependent postmenopausal human mammary carcinoma bearing mice at 3 mg/kg/day; format: functional; in short: as §1
Mus musculus [4] = test: Anti-neoplastic effect in estrogen and progesterone receptor positive hormone-dependent postmenopausal human mammary carcinoma bearing mice at 3.4 mg/kg/day; format: functional; in short: as §1
Rattus norvegicus [5] = test: Percent complete remission in DMBA-induced hormone-dependent mammary carcinoma bearing rats at 1.71 mg/kg/day; format: functional
In short: (§2)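 Female Sprague-Dawley rats received one 20 mg DMBA dose by gastric intubation at age 50 days. About 4 weeks later, rats with at least one tumor over 140 mm² were grouped in tens. Drug given sc in olive oil 6 times/week. Read-outs were tumors classed as complete remission, partial remission, no change or progression, plus % change in tumor area and in body weight.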

Rattus norvegicus [6] = test: Percent tumor progression in DMBA-induced hormone-dependent mammary carcinoma bearing rats at 6.83 mg/kg/day; format: functional; in short: as §2
Rattus norvegicus [7] = test: Percent change in body weight in DMBA-induced hormone-dependent mammary carcinoma bearing rats at 6.83 mg/kg/day; format: functional; in short: as §2
Rattus norvegicus [8] = test: Percent tumor progression in DMBA-induced hormone-dependent mammary carcinoma bearing rats at 0.85 mg/kg/day; format: functional; in short: as §2
Rattus norvegicus [9] = test: Percent tumor progression in DMBA-induced hormone-dependent mammary carcinoma bearing rats at 1.71 mg/kg/day; format: functional; in short: as §2
Rattus norvegicus [10] = test: Percent partial remission in DMBA-induced hormone-dependent mammary carcinoma bearing rats at 1.71 mg/kg/day; format: functional; in short: as §2
Rattus norvegicus [11] = test: Percent change in body weight in DMBA-induced hormone-dependent mammary carcinoma bearing rats at 1.71 mg/kg/day; format: functional; in short: as §2
Rattus norvegicus [12] = test: Percent change in body weight in DMBA-induced hormone-dependent mammary carcinoma bearing rats at 0.85 mg/kg/day; format: functional; in short: as §2
Rattus norvegicus [13] = test: Percent unchanged tumor size in DMBA-induced hormone-dependent mammary carcinoma bearing rats at 1.71 mg/kg/day; format: functional; in short: as §2
Rattus norvegicus [14] = test: Percent partial remission in DMBA-induced hormone-dependent mammary carcinoma bearing rats at 0.85 mg/kg/day; format: functional; in short: as §2
Rattus norvegicus [15] = test: Percent complete remission in DMBA-induced hormone-dependent mammary carcinoma bearing rats at 6.83 mg/kg/day; format: functional; in short: as §2
Rattus norvegicus [16] = test: Percent unchanged tumor size in DMBA-induced hormone-dependent mammary carcinoma bearing rats at 6.83 mg/kg/day; format: functional; in short: as §2
Rattus norvegicus [17] = test: Percent change in tumor area in DMBA-induced hormone-dependent mammary carcinoma bearing rats at 6.83 mg/kg/day; format: functional; in short: as §2
Rattus norvegicus [18] = test: Percent unchanged tumor size in DMBA-induced hormone-dependent mammary carcinoma bearing rats at 0.85 mg/kg/day; format: functional; in short: as §2
Rattus norvegicus [19] = test: Percent partial remission in DMBA-induced hormone-dependent mammary carcinoma bearing rats at 6.83 mg/kg/day; format: functional; in short: as §2
Rattus norvegicus [20] = test: Percent change in tumor area in DMBA-induced hormone-dependent mammary carcinoma bearing rats at 0.85 mg/kg/day; format: functional; in short: as §2
Rattus norvegicus [21] = test: Percent change in tumor area in DMBA-induced hormone-dependent mammary carcinoma bearing rats at 1.71 mg/kg/day; format: functional; in short: as §2
Rattus norvegicus [22] = test: Percent complete remission in DMBA-induced hormone-dependent mammary carcinoma bearing rats at 0.85 mg/kg/day; format: functional; in short: as §2
Mus musculus [23] = test: Anti-neoplastic effect in estrogen and progesterone receptor positive hormone-dependent postmenopausal human mammary carcinoma bearing mice at 2.2 mg/kg/day; format: functional; in short: as §1

RBA [2]	Structure (SMILES)	Tumor size (Mus musculus [1])	Tumor size (Mus musculus [3])	also measured
0.7%	CC/C(=C(/c1ccccc1)c1cccc(OC(C)=O)c1)c1ccccc1	2.12		
0.2%	CC/C(=C(\c1ccccc1)c1cccc(OC(C)=O)c1)c1cccc(OC(C)=O)c1		2.36	
5.7%	CC/C(=C(/c1ccccc1)c1ccc(OC(C)=O)cc1)c1ccccc1	1.24		
3%	CC/C(=C(\c1ccc(OC(C)=O)cc1)c1cccc(OC(C)=O)c1)c1ccc(OC(C)=O)cc1			Tumor size (Mus musculus [4]): 2.04
1.2%	CCC(=C(c1cccc(OC(C)=O)c1)c1cccc(OC(C)=O)c1)c1ccccc1		2.4	
2%	CC/C(=C(\c1ccccc1)c1ccc(OC(C)=O)cc1)c1ccccc1	1.3		
4.2%	CCC(=C(c1ccc(OC(C)=O)cc1)c1ccc(OC(C)=O)cc1)c1ccc(OC(C)=O)cc1			Tumor size (Mus musculus [4]): 1.52
5.9%	CC/C(=C(/c1ccccc1)c1ccc(OC(C)=O)cc1)c1ccc(OC(C)=O)cc1		0.83	
1.5%	CCC(=C(c1cccc(OC(C)=O)c1)c1cccc(OC(C)=O)c1)c1cccc(OC(C)=O)c1			Change (Rattus norvegicus [5]): 3%; Tumors (Rattus norvegicus [6]): 35%; Change (Rattus norvegicus [7]): 3.6%; Tumors (Rattus norvegicus [8]): 40%; Tumors (Rattus norvegicus [9]): 44%; Tumors (Rattus norvegicus [10]): 16%; Change (Rattus norvegicus [11]): 3.2%; Change (Rattus norvegicus [12]): 5.2%; Tumors (Rattus norvegicus [13]): 37%; Tumors (Rattus norvegicus [14]): 14%; Change (Rattus norvegicus [15]): 5%; Tumors (Rattus norvegicus [16]): 30%; Change (Rattus norvegicus [17]): 54%; Tumors (Rattus norvegicus [18]): 44%; Tumor size (Mus musculus [4]): 2.12; Tumors (Rattus norvegicus [19]): 30%; Change (Rattus norvegicus [20]): 102%; Change (Rattus norvegicus [21]): 78%; Tumors (Rattus norvegicus [22]): 2%
1.8%	CC/C(=C(/c1ccc(OC(C)=O)cc1)c1cccc(OC(C)=O)c1)c1cccc(OC(C)=O)c1			Tumor size (Mus musculus [4]): 2.44
1.5%	CCC(=C(c1ccccc1)c1ccccc1)c1cccc(OC(C)=O)c1	1.04		
1%	CC/C(=C(\c1ccccc1)c1ccc(OC(C)=O)cc1)c1ccc(OC(C)=O)cc1		1.39	
1.1%	CC/C(=C(/c1ccccc1)c1cccc(OC(C)=O)c1)c1cccc(OC(C)=O)c1		1.35	
3.8%	CCC(=C(c1ccccc1)c1ccccc1)c1ccc(OC(C)=O)cc1	1.12		
0.8%	CCC(=C(c1ccccc1)c1ccccc1)c1ccccc1			Tumor size (Mus musculus [23]): 1.61
2.7%	CC/C(=C(\c1ccc(OC(C)=O)cc1)c1cccc(OC(C)=O)c1)c1cccc(OC(C)=O)c1			Tumor size (Mus musculus [4]): 1.69
0.3%	CC/C(=C(\c1ccccc1)c1cccc(OC(C)=O)c1)c1ccccc1	2.41		
6.8%	CCC(=C(c1ccc(OC(C)=O)cc1)c1ccc(OC(C)=O)cc1)c1ccccc1		0.81	
